# High-throughput results: PubChem BioAssay, several laboratories
# PGE2 EP2 inh = human EP2 receptor antagonists, primary screen, TR-FRET cAMP, C6 glioma cells; inhibition, % at 25 µM; C6 glioma cells expressing human EP2; cells stimulated with saturating PGE2; Prostaglandin E2 receptor EP2 subtype (Homo sapiens), P43116; AID 1422, 2008; actives 0.52% (n = 260,000);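 active = percent inhibition above 40 after rounding to a whole number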;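 note: rat C6 glioma host cells with rolipram phosphodiesterase inhibitor present; the protocol text gives 20 µM as final concentration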
# ABCB1 inh = ABCB1 efflux pump inhibitors, primary screen, cell-based, multiplex, flow cytometry, ABCG2 counter-screen; actives 0.067% (n = 190,000); ATP-dependent translocase ABCB1 (Homo sapiens), P08183; CCRF-Adr cells, JC-1 efflux; inhibition, % at 6.6 µM; in the data active = inhibition above about 40%;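 note: 0% = vehicle and 100% = reference inhibitor; higher value means more JC-1 retained so stronger ABCB1 efflux block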
# ABCG2 inh = ABCG2 efflux pump inhibitors, primary screen, multiplex with ABCB1, IgMXP3 cells, flow cytometry | AID 1325, 2008 | JC-1 efflux | actives 0.1% (n = 190,000) | inhibition, % at 6.6 µM;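 active = inhibition above 80%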;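 note: 0% = DMSO and 100% = nicardipine control wells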
# Target sequence (Q9UNQ0 whole entry, looked up): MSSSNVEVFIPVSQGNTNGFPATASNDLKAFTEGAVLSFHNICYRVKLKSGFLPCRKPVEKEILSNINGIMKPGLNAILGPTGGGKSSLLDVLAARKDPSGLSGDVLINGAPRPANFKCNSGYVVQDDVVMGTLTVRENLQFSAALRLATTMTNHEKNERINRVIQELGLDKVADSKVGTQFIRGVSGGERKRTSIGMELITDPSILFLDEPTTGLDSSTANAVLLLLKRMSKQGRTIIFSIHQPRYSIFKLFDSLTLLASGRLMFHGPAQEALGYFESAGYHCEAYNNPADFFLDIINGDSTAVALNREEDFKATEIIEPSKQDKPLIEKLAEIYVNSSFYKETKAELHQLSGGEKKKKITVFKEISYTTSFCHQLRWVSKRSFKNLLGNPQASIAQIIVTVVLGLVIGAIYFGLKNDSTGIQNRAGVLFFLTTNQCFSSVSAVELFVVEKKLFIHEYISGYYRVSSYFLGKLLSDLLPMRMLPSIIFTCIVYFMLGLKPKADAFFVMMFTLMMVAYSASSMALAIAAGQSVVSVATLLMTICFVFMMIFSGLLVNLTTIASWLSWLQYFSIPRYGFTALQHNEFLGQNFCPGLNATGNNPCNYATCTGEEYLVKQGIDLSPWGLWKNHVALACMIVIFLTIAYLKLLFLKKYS
#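 Assay system – ABCG2 IgMXP3 and barcoded ABCB1 CCRF-Adr cell mix · Input – 3 million cells/mL in well · Reagent – JC-1 fluorescent substrate · Compound – single test compound dose, 6.6 µM final · Timing – 10 min exposure at 25 °C with rotation, no wash · Detection – flow cytometry of retained JC-1 fluorescence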
# EP2 modulator = EP2 receptor modulators, cAMP readout, primary screen, cell-based, HTRF cAMP, PGE2 stimulation; EP2-expressing cells, cAMP HTRF FRET, PGE2 co-stimulation; induction, % at 25 µM; actives 0.83% (n = 260,000); AID 940, 2007;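 active = compounds whose cAMP rise, as percent of the full-agonist control response, exceeds 60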;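 note: rat C6 glioma line stably carrying human EP2 under a CMV promoter; the protocol text gives 20 µM as final concentration; 100% = response of wells given 1 µM PGE2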
# RBBP9 inh = human RBBP9 inhibitors, primary screen, biochemical, fluorescence polarization, FP-Rh probe, HTS; actives 0.2% (n = 220,000); recombinant RBBP9; Serine hydrolase RBBP9 (Homo sapiens), O75884; AID 1515, 2009; inhibition, % at 7.94 µM;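 active = inhibition above the campaign mean of all tested compounds plus 3 SD, cut at about 14% in these data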;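 note: plate controls were DMSO wells with RBBP9 for no effect and wells lacking RBBP9 protein for full effect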
#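 System: RBBP9 protein / Quantity: 2.5 µM RBBP9 dispensing solution, before mixing / Also added: Serine-hydrolase probe FP-Rh, 375 nM pre-mixing / Dosing: 7.94 µM single dose, 0.794% DMSO / Timing: enzyme-compound preincubation 30 min, then probe labeling 45 min, 25 °C / Signal: FP readout at 525/598 nm / Controls: DMSO-treated enzyme wells and wells lacking RBBP9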
# Active calls of the source: *; . = no result given. Most compounds without a hit are left out; they make up all but 1.5% or so of the library.
SMILES,PGE2 EP2 inh,ABCB1 inh,ABCG2 inh,EP2 modulator,RBBP9 inh
CC1CCCN(C(=O)CSc2nnc(-c3cccnc3)n2Cc2ccccc2)C1 (configuration not stated),9,.,.,-30,.
Cc1oc2c(c1C(=O)O)C(=O)c1ccccc1C2=O,14,0,8,-41,-4
CCOc1ccc(Nc2nc(NCC3CCCO3)c3ccccc3n2)cc1 (configuration not stated),52*,9,18,-72,1
CCCSc1nc(N2CCOCC2)c2c(c1C#N)CC(C)(C)SC2,13,0,1,65*,-4
Cc1ccc2cc(CN(CCN3CCCC3)C(=O)Nc3ccccc3Cl)c(=O)[nH]c2c1,14,.,.,-2,.
CN1CCc2ccccc2[C@H]1Cc1ccccc1NC(=O)c1sc2ccccc2c1Cl,42*,.,.,45,.
O=S1(=O)c2ccccc2N=NN1Cc1ccc(Cl)cc1,43*,0,10,-23,6
O=C(Cc1n[nH]c(=O)c2ccccc12)N1CCC(c2[nH]ncc2-c2ccncc2)CC1,.,.,.,-10,.
CCCC(=O)Nc1ncnc2c1ncn2[C@@H]1O[C@@H]2COP(=O)(O)O[C@H]2[C@H]1OC(=O)CCC,2,0,6,109*,7
CC(=O)Nc1ccc(S(=O)(=O)Nc2nc3ccccc3nc2-n2ccc(=NC(=O)c3ccccc3)cc2)cc1,6,.,.,-15,-12
CCCCC[C@H](O)/C=C/C1=C(CCCCCCC(=O)O)C(=O)CC1,27,1,6,89*,-8
COc1ccc2c3c([nH]c2c1)[C@H]1C[C@@H]2[C@H](C[C@@H](O)[C@H](OC)[C@H]2C(=O)O)CN1CC3,51*,.,.,12,.
CC(CCc1nc2ccccc2s1)(c1ccc(O)cc1)c1ccc(O)cc1,100*,.,.,-33,.
O=C1C(Cl)=C(Nc2ccc(S(=O)(=O)Nc3ccccn3)cc2)C(=O)c2ccccc21,107*,.,.,-63,.
CCCSc1nc2c(cnn2-c2ccc(C)c(C)c2)c(=O)[nH]1,11,0,7,-4,-10
CC(/C=N\NC(=O)Cn1cncn1)=C/c1ccc(C(C)C)cc1,7,.,.,41,-6
OC1(c2ccc(F)cc2)CCN(Cc2ccccc2)C1 (configuration not stated),.,-2,-3,61*,-1
CC(NC(=S)N(Cc1cc2cc3c(cc2[nH]c1=O)OCO3)C1CCCC1)c1ccccc1 (configuration not stated),8,.,.,23,.
CCCN(Cc1cc2cccc(C)c2[nH]c1=O)C(=O)c1ccc(F)cc1,7,.,.,-38,.
Cc1ccc2cc(CN(Cc3cccnc3)C(=S)Nc3ccccc3)c(=O)[nH]c2c1C,14,.,.,-45,.
CCCNC(=O)c1nnsc1S(=O)c1ccc(Cl)cc1 (configuration not stated),69*,0,-1,-74,-8
Cc1ccc(Cl)cc1NC(=O)C(=O)N1CCCCC1,2,0,-1,15,-3
Cc1nc2c(-c3cccs3)c(C)[nH]n2c(=O)c1C,.,.,.,18,.
FC(F)(F)c1nnc(-c2ccccc2)nc1Sc1ccc(Cl)cc1,7,0,6,42,-5
CCCS(=O)(=O)C(=C(Nc1ccccc1)Nc1ccccc1)S(=O)(=O)CCC,5,1,2,63*,1
SMILES,PGE2 EP2 inh,ABCB1 inh,ABCG2 inh,EP2 modulator,RBBP9 inh
CCOC(=O)/C(=C\c1cn(C)c2ccccc12)[N+](=O)[O-],42*,-1,-4,-90,-7
CCc1nc2sc3c(c2c2nnc(SCC(=O)NCc4ccc5c(c4)OCO5)n12)CCC(C)C3 (configuration not stated),14,.,.,80*,.
O=c1oc2c3c4c(cc2s1)CCCN4CCC3,3,0,2,73*,3
CC(=O)c1ccc(NC(=O)C2(c3ccccc3)CC2(Cl)Cl)cc1 (configuration not stated),2,.,.,-22,1
Cc1ccc(NC(=O)CSc2n[nH]c(C)n2)c(C)c1,11,.,.,-1,.
CC1=NNC(=S)NCCCN2CCN(CCCNC(=S)NN=C(C)C=NNC(=S)NCCCN3CCN(CCCNC(=S)NN=C1)CC3)CC2,45*,.,.,56,.
Fc1ccccc1C1c2[nH]c3ccccc3c2CCN1Cc1ccoc1 (configuration not stated),8,1,1,64*,-7
